Measured values gathered from unrelated publications.
Each line is one published result; the experiments were not run side by side.
Cell line: K562
Effect on: cell growth or viability

Structure (SMILES)	test	setting	IC50
O=C(NO)c1ccc(Cn2cnc3c(Nc4ccc(Br)cc4F)ncnc32)cc1	MTT	72 h	5.18 µM
CC(C)[C@@H]1NC(=O)[C@H](Cc2c[nH]cn2)NC1=O	MTT		> 15 µM
COc1ccc(Nc2ncnc3c2ncn3Cc2ccc(C(=O)Nc3ccccc3N)cc2)cc1	MTT	72 h	> 50 µM
COc1cccc2c1C(=O)c1c(O)c3c(c(O)c1C2=O)C[C@@](O)(C(=O)CO)C[C@@H]3O[C@H]1C[C@H](N)[C@H](O)[C@H](C)O1		96 h	0.13 µM
FC(F)(F)c1ccc(-c2cc(CNc3cccc4cccnc34)on2)cc1	MTS	72 h	> 100 µM
CC(C)[C@@H]1NC(=O)/C(=C/c2cnc[nH]2)NC1=O	MTT		> 15 µM
O=c1cc(OCc2cc(-c3ccc(Cl)cc3Cl)no2)c2ccccc2o1	MTS	72 h	> 100 µM
CN1CCC(NC2CCc3[nH]c4c(C(N)=O)ccc(-c5ccccc5Cl)c4c3C2)CC1 (stereo not shown)			0.0214 µM
O=C(NO)c1ccc(Cn2cnc3c(Nc4cccc([N+](=O)[O-])c4)ncnc32)cc1	MTT	72 h	10.4 µM
c1ccc(-c2cc(CNc3cccc4cccnc34)on2)cc1	MTS	72 h	> 100 µM
